# Experimental data of several laboratories.
# Lines come from different studies, so protocols differ.
# Target: Mitogen-activated protein kinase 14 (MAPK14, Homo sapiens, UniProt Q16539)
Structure (SMILES),assay,conditions,measurement,value
CC(C)(C)c1cc(C=C(C#N)C#N)cc(Br)c1O,"enzyme activity, inhibitor",0.5 µM,remaining activity,98.3%
N#CC1(c2ccccn2)CCN(Cc2cc(C(=O)O)c(=O)n3ccccc23)CC1,"cell-free assay, competition with immobilised ligand",1 µM,remaining binding,100%
O=c1[nH]c2ccccc2n1C1CCN(Cc2ccc(-c3[nH]c4cc5ncnc5cc4nc3-c3ccccc3)cc2)CC1,cell-free assay,0.5 µM,remaining signal,99.7%
COc1ncccc1-c1cnn2ccc(N3CCN(C(=O)OC(C)C)CC3)nc12,"binding, competition with immobilised ligand",1 µM,remaining binding,94%
COc1cc(Cl)c(C(=O)N[C@@H](CN[C@H]2CC[C@@H](N)CC2)Cc2ccc(C#N)cc2)cc1-c1ccc(CN[C@H](C)c2ccc(C)cc2)o1,"enzyme activity, inhibitor",1 µM,remaining activity,107%
Cn1cncc1[C@@](O)(COc1ccc(C#N)cc1-c1ccc(OC(F)(F)F)cc1)c1ccc(C#N)cc1,"cell-free assay, competition with immobilised ligand",1 µM,remaining binding,100%
Cc1nn(C)cc1-c1nc2c(N3CCN(Cc4ccc(Cl)cc4)CC3)c(Cl)cnc2[nH]1,"binding, competition with immobilised ligand",1 µM,remaining binding,71%
O=C(Nc1cccnn1)N1CCN([C@@H]2CCOc3cc(C(F)(F)F)ccc32)CC1,"enzyme activity, inhibitor",20 µM,inhibition,-20%
C#Cc1n[nH]c2c(-c3cn(C(C)c4ccccn4)c(=O)[nH]c3=O)cc(F)cc12 (stereo not shown),"enzyme activity, inhibitor",1 µM,inhibition,-4.4%
Cc1ncc(C)n2nc(/C=C/c3nc(N4CCCC4)cc(N4CCOCC4)n3)nc12,"enzyme activity, inhibitor",10 µM,inhibition,0%
